Laboratory results published in publication PMC6142812 (Bioorganic & medicinal chemistry letters, 2018).

Assays:
[1] = test system: other seven mGlu receptors; conditions: comparators 1 and 2, previously published; cited from earlier work
rat mGlu5 = rat mGlu5 (Rattus norvegicus, UniProt P31424); test: Calcium mobilization rat mGlu5 functional assay; format: cell-based; conditions: for fold more active than 11: mGlu5 potency relative to compound 11; for mGlu5 pIC50 (±SEM): rat mGlu5 in HEK293A cells, EC80 glutamate, avg. of n ≥ 3
[2] = Rat pharmacokinetics study, intravenous dosing; format: in vivo; conditions: compound 14; male Sprague-Dawley rats, IV 1.0 mg/kg, n=2
Procedure, shortened: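 Single IV dose of 1.0 mg/kg test compound given to male Sprague-Dawley rats (n=2). Half-life, mean residence time, plasma clearance and steady-state volume of distribution were derived for the parent and for its alcohol metabolite.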

[3] = Stability in rat whole blood at 37 °C; format: in vitro ADME; conditions: one hour
[4] = Metabolic stability in human S9 hepatic fractions with and without NADPH; format: in vitro ADME; conditions: for CLHEP (predicted hepatic clearance): QH = 21; for CLint scaled at 1 h: human, liver S9 hepatic fractions, CLINT (intrinsic clearance)
[5] = Metabolic stability in rat S9 hepatic fractions with and without NADPH; format: in vitro ADME; conditions: for CLHEP (predicted hepatic clearance): QH = 70; for CLint scaled at 1 h: rat, liver S9 hepatic fractions, CLINT (intrinsic clearance)

rat mGlu5, sequence (P31424 21-1203): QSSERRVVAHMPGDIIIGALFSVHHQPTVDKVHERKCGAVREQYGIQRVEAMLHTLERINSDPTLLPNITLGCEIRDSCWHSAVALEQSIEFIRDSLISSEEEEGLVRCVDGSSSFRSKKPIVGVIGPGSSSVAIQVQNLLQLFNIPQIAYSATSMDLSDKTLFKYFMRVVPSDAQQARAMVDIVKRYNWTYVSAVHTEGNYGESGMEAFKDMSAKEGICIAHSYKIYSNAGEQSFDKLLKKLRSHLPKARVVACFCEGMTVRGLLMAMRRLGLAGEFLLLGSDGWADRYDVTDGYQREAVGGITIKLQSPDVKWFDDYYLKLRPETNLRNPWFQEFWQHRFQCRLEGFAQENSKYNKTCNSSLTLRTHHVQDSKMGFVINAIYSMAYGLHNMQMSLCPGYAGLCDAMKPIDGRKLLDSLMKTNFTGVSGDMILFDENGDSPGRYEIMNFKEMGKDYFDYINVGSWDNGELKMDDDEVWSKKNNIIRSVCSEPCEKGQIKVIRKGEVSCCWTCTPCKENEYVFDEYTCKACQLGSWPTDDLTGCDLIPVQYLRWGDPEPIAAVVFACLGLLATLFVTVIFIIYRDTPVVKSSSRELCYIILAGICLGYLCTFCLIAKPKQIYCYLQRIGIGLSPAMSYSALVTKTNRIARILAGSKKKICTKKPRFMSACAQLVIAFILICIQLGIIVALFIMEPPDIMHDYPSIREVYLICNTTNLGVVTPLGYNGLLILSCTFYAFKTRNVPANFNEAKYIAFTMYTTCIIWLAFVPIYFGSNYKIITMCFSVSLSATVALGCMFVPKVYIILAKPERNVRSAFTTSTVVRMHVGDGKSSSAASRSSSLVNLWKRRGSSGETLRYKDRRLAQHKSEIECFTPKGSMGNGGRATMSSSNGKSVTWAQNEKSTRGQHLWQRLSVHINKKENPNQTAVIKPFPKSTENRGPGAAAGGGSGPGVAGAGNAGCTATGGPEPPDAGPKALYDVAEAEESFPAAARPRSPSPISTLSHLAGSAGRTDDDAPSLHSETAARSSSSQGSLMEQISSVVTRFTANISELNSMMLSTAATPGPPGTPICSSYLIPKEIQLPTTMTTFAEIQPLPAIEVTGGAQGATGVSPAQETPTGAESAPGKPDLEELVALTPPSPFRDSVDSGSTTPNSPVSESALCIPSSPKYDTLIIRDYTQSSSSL

For `O=C(Nc1ccc(F)cn1)c1cc(Oc2cncc(F)c2)cn2ncnc12` [Compound 2], the “selectivity vs. other mGlus” value [1] is given as >500.
In the case of `O=C(Nc1ccc(F)cn1)c1cc(Oc2cncc(F)c2)cc2cccnc12` [Compound 3], the “potency versus mGlu5 (in words)” value (rat mGlu5; compared with compound 2) is reported as “similarly potent”.
In the case of `Cc1cccc(NC(=O)c2cc(C(=O)c3cncnc3)cc3cccnc23)n1` [Compound 12], the “fold more active than 11” value (rat mGlu5) is reported as “more than 10 fold”.
With `O=C(c1cncnc1)c1cc(C(=O)Nc2ccc(F)cn2)c2ncccc2c1` [Compound 13] the “fold more active than 11” value (rat mGlu5) was “more than 10 fold”.
With `Cc1csc(NC(=O)c2cc(C(=O)c3cncnc3)cc3cccnc23)n1` [Compound 14] the “Clp” value [2] was 3430 mL/min/kg and the “conversion to metabolite (ketone reduction, alcohol 53)” value [3] was “near complete conversion”.
For `Cc1csc(NC(=O)c2cc(C(F)c3cncnc3)cc3cccnc23)n1` (stereo not drawn) [Compound 21], the “CLHEP (predicted hepatic clearance)” value ([4]; human S9, +NADPH, CLHEP = (QH × CLINT)/(QH + CLINT)) was 17.3 mL/min/kg, the “CLHEP (predicted hepatic clearance)” value ([4]; human S9, −NADPH) was 12.6 mL/min/kg and the CLint scaled at 1 h ([4]; human S9, +NADPH) was 98.2 mL/min/kg. For the same molecule, the CLint scaled at 1 h ([4]; human S9, −NADPH) was 31.3 mL/min/kg, the “CLHEP (predicted hepatic clearance)” value ([5]; rat S9, +NADPH, CLHEP = (QH × CLINT)/(QH + CLINT)) was 51.8 mL/min/kg and the “CLHEP (predicted hepatic clearance)” value ([5]; rat S9, −NADPH) was 23.2 mL/min/kg. For the same molecule, the CLint scaled at 1 h ([5]; rat S9, +NADPH) was 199 mL/min/kg and the CLint scaled at 1 h ([5]; rat S9, −NADPH) was 34.7 mL/min/kg.
With `N#Cc1ccc(NC(=O)c2cc(C(F)(F)c3cncnc3)cc3cccnc23)nc1` [Compound 32] the “mGlu5 pIC50 (±SEM)” value (rat mGlu5) was < 4.5.
For `COc1ccnc(NC(=O)c2cc(C(F)(F)c3cncnc3)cc3cccnc23)c1` [Compound 34], the “mGlu5 pIC50 (±SEM)” value (rat mGlu5) was < 4.5.
In the case of `N#Cc1ccnc(NC(=O)c2cc(C(F)(F)c3cncnc3)cc3cccnc23)c1` [Compound 35], the “mGlu5 pIC50 (±SEM)” value (rat mGlu5) is reported as < 4.5.
With `O=C(Nc1nc(C2CC2)cs1)c1cc(C(F)(F)c2cncnc2)cc2cccnc12` [Compound 36] the “fold drop in mGlu5 potency” value (rat mGlu5; relative to compound 27 (methyl to cyclopropyl)) was 3.5 fold.
